Activity calls are given as the source filed them. The calls are words filed in the database; no cut-off is given here.
How the values were obtained:
[1] = biological target: T1, Mitogen-activated protein kinase kinase kinase kinase 2 (Homo sapiens, UniProt Q12851); experiment: Inhibition of MAP4K2 (unknown origin) Lys1 labeling site by KiNativ Profiling analysis
T1 sequence (Q12851 whole entry): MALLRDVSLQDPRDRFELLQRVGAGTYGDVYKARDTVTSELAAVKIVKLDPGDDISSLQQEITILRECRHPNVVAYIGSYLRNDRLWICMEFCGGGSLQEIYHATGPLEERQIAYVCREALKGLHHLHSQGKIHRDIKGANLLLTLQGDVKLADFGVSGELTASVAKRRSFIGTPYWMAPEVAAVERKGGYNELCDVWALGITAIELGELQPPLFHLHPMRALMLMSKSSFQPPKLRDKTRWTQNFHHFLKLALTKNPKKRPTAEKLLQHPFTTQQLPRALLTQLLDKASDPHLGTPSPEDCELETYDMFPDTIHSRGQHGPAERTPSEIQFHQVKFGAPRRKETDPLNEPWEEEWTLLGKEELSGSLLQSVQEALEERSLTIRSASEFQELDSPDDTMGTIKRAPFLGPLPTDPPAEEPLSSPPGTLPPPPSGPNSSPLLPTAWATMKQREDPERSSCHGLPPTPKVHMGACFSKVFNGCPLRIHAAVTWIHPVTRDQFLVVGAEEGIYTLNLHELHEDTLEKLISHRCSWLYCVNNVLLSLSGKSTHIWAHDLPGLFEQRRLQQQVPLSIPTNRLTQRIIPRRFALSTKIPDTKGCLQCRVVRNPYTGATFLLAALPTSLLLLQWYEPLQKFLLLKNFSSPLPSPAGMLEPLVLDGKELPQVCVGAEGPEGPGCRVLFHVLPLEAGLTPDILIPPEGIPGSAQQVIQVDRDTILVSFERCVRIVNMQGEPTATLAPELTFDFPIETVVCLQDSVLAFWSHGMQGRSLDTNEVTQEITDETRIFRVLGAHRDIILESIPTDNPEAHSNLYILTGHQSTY

[2] = biological target: T2, Mitogen-activated protein kinase kinase kinase 7 (Homo sapiens, UniProt O43318); experiment: Inhibition of TAK1 (unknown origin) Lys2 labeling site by KiNativ Profiling analysis
T2 sequence (O43318 whole entry): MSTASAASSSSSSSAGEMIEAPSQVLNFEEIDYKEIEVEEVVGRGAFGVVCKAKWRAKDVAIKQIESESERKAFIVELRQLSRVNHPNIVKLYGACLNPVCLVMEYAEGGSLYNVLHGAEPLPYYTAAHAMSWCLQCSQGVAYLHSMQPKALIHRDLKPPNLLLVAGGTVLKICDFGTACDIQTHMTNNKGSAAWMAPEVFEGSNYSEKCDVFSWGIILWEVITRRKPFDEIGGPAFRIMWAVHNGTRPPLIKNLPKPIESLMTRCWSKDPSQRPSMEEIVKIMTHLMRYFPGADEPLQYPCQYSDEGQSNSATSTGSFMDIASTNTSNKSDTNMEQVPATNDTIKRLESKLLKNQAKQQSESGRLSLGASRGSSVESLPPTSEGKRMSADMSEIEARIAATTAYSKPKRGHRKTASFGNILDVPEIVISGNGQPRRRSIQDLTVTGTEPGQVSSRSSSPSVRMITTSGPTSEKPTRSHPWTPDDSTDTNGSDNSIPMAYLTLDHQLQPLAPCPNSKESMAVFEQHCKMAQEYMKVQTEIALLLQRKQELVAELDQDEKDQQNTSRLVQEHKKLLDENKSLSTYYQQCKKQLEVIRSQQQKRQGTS

[3] = biological target: Serine/threonine-protein kinase ATR (Homo sapiens) (UniProt Q13535); experiment: Inhibition of ATR ATP labeling site in human A-375 cells at 0.05 uM by KiNativ Profiling analysis relative to control; format: cell-based
[4] = biological target: Cyclin-dependent kinase 17 (Homo sapiens) (UniProt Q00537); experiment: Inhibition of PCTAIRE2 Lys1 labeling site harbouring SKLTENLVALKEIR in human A-375 cells at 0.5 uM by KiNativ Profiling analysis relative to control; format: cell-based
[5] = biological target: T3, Serine/threonine-protein kinase ULK3 (Homo sapiens) (UniProt Q6PHR2); experiment: Inhibition of ULK3 Lys2 labeling site in human A-375 cells at 5 uM by KiNativ Profiling analysis relative to control; format: cell-based
T3 sequence (whole entry): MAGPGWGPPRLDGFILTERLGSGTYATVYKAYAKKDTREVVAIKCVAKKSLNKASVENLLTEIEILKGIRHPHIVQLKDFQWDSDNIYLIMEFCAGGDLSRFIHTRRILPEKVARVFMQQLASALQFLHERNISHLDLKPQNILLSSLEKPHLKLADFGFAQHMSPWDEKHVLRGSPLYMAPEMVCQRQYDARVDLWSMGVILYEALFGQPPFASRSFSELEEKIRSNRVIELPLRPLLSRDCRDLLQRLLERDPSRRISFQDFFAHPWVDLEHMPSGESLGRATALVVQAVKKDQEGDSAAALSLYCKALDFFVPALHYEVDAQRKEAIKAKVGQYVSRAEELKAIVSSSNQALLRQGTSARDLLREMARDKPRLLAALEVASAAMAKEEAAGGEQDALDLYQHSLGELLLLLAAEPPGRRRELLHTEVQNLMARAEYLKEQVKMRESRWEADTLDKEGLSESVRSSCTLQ

[6] = tested on: MEF; experiment: Inhibition of TGF-beta induced p38 MAPK phosphorylation level in TAK1 deficient mouse MEF cells incubated for 1 hr followed by TGF-beta stimulation by Western blot analysis; format: functional, cell-based; details: dose <= 500.0 nM
In short: (§1)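 In serum-starved WT and TAK1–/– MEFs (0.1% FBS, 16 h), inhibitor was added 1 h before TGFβ (50 pM, 45 min). Cleared lysates were immunoblotted for phospho-SMAD2 and phospho-p38.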

[7] = tested on: MEF; experiment: Inhibition of IL-1 induced p38 MAPK phosphorylation level in TAK1 deficient mouse MEF cells incubated for 1 hr followed by IL-1 stimulation by Western blot analysis; format: functional, cell-based; details: dose <= 500.0 nM
In short: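 WT and TAK1-null MEFs were grown in DMEM with 10% FBS and held in 0.1% FBS for 16 h. Compound was added 1 h before mouse IL-1α (5 ng/mL, 10 min). Cells were lysed in ice-cold buffer and extracts cleared at 16000g. Phospho-p38 was detected by Western blot.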

[8] = tested on: MEF; experiment: Inhibition of TGF-beta induced SMAD2 phosphorylation level in TAK1 deficient mouse MEF cells at upto 500 nM incubated for 1 hr followed by TGF-beta stimulation by Western blot analysis; format: functional, cell-based; in short: as §1
[9] = biological target: T4, Mitogen-activated protein kinase kinase kinase kinase 2 (Homo sapiens) (UniProt Q12851); experiment: Inhibition of MAP4K2 Lys1 labeling site in human A-375 cells at 0.5 uM by KiNativ Profiling analysis relative to control; format: cell-based
T4 sequence (whole entry): T1 sequence (Q12851 whole entry)

[10] = biological target: T5, Mitogen-activated protein kinase kinase kinase 7 (Homo sapiens) (UniProt O43318); experiment: Inhibition of TAK1 Lys2 labeling site in human A-375 cells at 0.5 uM by KiNativ Profiling analysis relative to control; format: cell-based
T5 sequence (whole entry): T2 sequence (O43318 whole entry)

Sequence of Serine/threonine-protein kinase ATR (Homo sapiens) (Q13535 whole entry, looked up): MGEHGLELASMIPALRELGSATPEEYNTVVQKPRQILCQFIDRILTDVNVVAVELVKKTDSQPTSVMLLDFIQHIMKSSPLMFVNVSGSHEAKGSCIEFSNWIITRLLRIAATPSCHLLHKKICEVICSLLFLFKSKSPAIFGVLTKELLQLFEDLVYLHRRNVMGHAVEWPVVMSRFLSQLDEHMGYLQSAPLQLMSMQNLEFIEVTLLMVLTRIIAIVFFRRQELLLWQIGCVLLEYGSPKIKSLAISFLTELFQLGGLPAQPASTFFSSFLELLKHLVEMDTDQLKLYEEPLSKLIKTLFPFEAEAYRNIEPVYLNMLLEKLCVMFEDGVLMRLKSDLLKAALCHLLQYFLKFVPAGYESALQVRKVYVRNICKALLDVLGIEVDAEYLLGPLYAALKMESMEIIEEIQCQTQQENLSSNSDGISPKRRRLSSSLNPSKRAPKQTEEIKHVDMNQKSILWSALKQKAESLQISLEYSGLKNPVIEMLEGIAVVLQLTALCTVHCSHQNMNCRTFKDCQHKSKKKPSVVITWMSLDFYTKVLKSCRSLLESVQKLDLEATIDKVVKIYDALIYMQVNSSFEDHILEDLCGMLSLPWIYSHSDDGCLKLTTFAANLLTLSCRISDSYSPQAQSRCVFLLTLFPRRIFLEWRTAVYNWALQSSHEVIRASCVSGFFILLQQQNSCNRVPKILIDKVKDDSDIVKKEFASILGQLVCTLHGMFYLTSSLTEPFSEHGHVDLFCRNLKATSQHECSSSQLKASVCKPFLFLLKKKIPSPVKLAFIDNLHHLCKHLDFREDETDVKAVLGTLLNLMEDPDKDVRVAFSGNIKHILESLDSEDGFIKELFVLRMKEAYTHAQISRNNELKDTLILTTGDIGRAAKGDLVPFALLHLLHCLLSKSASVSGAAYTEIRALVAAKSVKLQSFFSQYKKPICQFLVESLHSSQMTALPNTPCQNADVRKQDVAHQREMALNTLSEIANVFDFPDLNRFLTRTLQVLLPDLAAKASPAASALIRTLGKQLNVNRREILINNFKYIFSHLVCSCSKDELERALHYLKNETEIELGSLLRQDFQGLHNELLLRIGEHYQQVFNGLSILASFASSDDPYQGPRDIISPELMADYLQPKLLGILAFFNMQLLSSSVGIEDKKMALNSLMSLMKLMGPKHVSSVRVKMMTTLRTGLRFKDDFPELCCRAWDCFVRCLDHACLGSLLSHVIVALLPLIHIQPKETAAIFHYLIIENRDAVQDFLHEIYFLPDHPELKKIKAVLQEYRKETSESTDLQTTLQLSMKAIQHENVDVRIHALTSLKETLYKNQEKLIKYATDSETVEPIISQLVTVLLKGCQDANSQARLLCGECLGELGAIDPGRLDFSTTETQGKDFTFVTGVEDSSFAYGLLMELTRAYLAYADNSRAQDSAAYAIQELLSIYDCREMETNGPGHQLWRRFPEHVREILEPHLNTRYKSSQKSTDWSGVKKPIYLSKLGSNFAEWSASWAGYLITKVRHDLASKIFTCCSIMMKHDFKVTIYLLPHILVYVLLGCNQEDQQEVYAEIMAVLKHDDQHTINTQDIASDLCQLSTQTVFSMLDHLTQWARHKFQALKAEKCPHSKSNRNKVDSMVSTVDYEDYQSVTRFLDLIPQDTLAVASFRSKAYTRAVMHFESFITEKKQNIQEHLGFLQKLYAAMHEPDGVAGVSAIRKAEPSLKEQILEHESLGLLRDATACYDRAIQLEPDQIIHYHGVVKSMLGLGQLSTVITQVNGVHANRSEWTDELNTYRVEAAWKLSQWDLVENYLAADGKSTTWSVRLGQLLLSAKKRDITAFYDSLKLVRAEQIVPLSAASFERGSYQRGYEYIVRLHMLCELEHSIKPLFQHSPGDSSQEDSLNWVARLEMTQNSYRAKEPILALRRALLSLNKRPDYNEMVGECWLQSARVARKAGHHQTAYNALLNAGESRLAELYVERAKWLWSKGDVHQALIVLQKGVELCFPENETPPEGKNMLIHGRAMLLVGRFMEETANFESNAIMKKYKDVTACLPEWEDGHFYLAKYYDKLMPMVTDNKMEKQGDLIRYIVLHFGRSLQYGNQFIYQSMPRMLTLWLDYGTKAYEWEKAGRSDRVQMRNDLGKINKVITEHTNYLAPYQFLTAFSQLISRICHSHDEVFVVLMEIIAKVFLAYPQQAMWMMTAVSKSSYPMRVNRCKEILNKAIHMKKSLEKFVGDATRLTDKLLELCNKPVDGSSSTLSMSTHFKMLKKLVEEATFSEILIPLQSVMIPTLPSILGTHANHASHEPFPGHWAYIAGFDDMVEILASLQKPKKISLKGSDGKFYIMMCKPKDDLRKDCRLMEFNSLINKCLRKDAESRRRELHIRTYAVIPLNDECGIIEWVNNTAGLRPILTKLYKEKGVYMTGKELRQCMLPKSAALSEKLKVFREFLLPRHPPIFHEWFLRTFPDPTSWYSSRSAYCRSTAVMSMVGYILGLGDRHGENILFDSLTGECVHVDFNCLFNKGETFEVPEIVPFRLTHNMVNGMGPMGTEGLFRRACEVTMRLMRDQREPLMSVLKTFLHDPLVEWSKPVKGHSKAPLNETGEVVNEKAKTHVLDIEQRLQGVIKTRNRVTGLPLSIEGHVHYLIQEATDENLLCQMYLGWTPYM
Sequence of Cyclin-dependent kinase 17 (Homo sapiens) (Q00537 whole entry, looked up): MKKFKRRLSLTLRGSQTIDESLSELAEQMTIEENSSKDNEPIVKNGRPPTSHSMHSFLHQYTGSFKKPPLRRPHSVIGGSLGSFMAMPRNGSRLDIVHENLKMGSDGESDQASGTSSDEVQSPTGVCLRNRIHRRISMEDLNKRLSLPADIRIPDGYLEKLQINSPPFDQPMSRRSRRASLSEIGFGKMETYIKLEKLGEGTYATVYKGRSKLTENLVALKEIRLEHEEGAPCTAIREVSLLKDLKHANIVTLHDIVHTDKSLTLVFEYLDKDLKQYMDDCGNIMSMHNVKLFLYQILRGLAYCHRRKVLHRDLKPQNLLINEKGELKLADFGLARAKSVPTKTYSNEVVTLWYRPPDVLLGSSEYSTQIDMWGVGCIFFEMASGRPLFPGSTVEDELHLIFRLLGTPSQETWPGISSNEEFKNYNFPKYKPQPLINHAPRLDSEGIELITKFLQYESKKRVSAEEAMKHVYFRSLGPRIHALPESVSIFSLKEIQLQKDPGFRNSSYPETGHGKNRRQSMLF

SMILES | IC50 [1] [µM] | IC50 [2] [µM] | inhibition [3] [%] | inhibition [4] [%] | inhibition [5] [%] | inhibition [6] | inhibition [7] | inhibition [8] | inhibition [9] [%] | inhibition [10] [%]
CCN1CCN(Cc2ccc(NC(=O)c3ccc(C)c(/C=C/c4cnc5[nH]ccc5c4OC)c3)cc2C(F)(F)F)CC1 | 0.098 | 0.041 | -7.3 | 11.3 | 52.5 | – | – | – | – | –
CCN1CCN(Cc2ccc(NC(=O)c3ccc(C)c(Oc4ccnc5[nH]ccc45)c3)cc2C(F)(F)F)CC1 | – | 0.149 | 7.9 | 31.7 | 44.8 | Dose-Dependent Effect | Dose-Dependent Effect | Active | > 99.5 | 97.1
CNc1cc(Oc2cc(C(=O)Nc3cc(-n4cnc(C)c4)cc(C(F)(F)F)c3)ccc2C)ncn1 | 0.129 | > 1.11 | – | – | – | Dose-Dependent Effect | Dose-Dependent Effect | inactive | 79.7 | 29.3
CNc1cc(Oc2cc(C(=O)Nc3cc(N4CCN(C)CC4)cc(C(F)(F)F)c3)ccc2C)ncn1 | 0.0372 | 2.7 | – | – | – | Dose-Dependent Effect | Dose-Dependent Effect | inactive | 85.3 | 7

Source: ChEMBL document CHEMBL5696442, “Discovery of type II inhibitors of TGFβ-activated kinase 1 (TAK1) and mitogen-activated protein kinase kinase kinase kinase 2 (MAP4K2)” (J Med Chem, 2015)
